Results published in ChEMBL document CHEMBL4411269, “Required Immunoproteasome Subunit Inhibition Profile for Anti-Inflammatory Efficacy and Clinical Candidate KZR-616 ((2 S,3 R)- N-(( S)-3-(Cyclopent-1-en-1-yl)-1-(( R)-2-methyloxiran-2-yl)-1-oxopropan-2-yl)-3-hydroxy-3-(4-methoxyphenyl)-2-(( S)-2-(2-morpholinoacetamido)propanamido)propenamide)” (J Med Chem, 2018).
Values after ≈ are worked out from the molar mass of the structure shown. Active and inactive are the calls of the source. The rule behind the calls is not given here.

Legend:
[1] = Solubility of the compound in phosphate buffer at pH 7.2 at 10 mg/ml after 24 hrs by HPLC-UV method; type: physicochemical
Summary of the method: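 Compound shaken at a target 10 mg/mL in 50 mM potassium phosphate buffer for 24 h at 25 °C, then centrifuged at 15 000 rpm for 15 min. Supernatant diluted 100-fold in DMSO and quantified by HPLC-UV (220/254/280 nm) against a three-level DMSO standard curve, in duplicate.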

[2] = target: T1, Proteasome subunit beta type-9 (Mus musculus, UniProt P28076); assay: Inhibition of LMP2 in mouse A20 cells by ELISA; type: cell-based
T1 sequence (P28076 whole entry): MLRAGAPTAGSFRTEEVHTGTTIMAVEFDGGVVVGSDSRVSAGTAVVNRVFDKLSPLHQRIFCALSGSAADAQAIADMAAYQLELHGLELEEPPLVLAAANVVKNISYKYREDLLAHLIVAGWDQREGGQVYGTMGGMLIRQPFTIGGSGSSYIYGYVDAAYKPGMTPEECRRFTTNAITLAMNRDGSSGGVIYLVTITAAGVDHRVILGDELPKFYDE
Summary of the method: (§1)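 Mouse A20 B-cell lymphoma cell lysate (1 mg/mL, hypotonic 20 mM Tris pH 8, 5 mM EDTA) treated with serially diluted compound for 1 h at 25 °C. Then 5 μM biotinylated active-site probe for 2 h at 25 °C, guanidine denaturation and streptavidin bead capture. Subunit-specific antibody and HRP chemiluminescence, signal normalized to protein, IC50 from percent activity versus DMSO controls.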

[3] = target: T2, Proteasome subunit beta type-9 (Homo sapiens, UniProt P28065); assay: Inhibition of LMP2 in human MOLT4 cells by ELISA; type: cell-based
T2 sequence (P28065 whole entry): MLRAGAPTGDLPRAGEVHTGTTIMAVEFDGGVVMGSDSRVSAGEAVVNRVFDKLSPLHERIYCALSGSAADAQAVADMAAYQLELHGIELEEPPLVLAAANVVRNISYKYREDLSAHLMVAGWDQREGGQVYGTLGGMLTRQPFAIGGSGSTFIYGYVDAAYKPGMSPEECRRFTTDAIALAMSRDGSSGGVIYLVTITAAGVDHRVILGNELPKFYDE

[4] = target: T3, Proteasome subunit beta type-5 (Mus musculus, UniProt O55234); assay: Inhibition of 20S proteosome beta 5 in mouse A20 cells by ELISA; type: cell-based
T3 sequence (O55234 whole entry): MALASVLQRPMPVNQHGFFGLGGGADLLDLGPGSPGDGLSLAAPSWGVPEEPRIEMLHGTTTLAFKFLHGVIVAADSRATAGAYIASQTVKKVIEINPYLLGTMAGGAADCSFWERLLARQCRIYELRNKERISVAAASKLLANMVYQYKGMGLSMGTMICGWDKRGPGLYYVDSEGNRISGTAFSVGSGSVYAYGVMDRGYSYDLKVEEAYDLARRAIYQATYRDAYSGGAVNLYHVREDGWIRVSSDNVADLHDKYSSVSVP

[5] = target: T4, Proteasome Macropain subunit MB1 (Homo sapiens, UniProt P28074); assay: Inhibition of 20S proteosome beta 5 in human MOLT4 cells by ELISA; type: cell-based
T4 sequence (P28074 whole entry): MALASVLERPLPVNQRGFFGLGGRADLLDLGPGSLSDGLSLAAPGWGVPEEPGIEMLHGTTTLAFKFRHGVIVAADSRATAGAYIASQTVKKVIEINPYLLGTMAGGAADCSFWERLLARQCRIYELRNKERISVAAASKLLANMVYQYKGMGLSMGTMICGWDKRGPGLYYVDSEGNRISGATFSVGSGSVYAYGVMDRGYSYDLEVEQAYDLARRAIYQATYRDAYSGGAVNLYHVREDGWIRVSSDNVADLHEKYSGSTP

[6] = target: T5, Proteasome subunit beta type-10 (Homo sapiens, UniProt P40306); assay: Inhibition of MECL1 in human MOLT4 cells by ELISA; type: cell-based
T5 sequence (P40306 whole entry): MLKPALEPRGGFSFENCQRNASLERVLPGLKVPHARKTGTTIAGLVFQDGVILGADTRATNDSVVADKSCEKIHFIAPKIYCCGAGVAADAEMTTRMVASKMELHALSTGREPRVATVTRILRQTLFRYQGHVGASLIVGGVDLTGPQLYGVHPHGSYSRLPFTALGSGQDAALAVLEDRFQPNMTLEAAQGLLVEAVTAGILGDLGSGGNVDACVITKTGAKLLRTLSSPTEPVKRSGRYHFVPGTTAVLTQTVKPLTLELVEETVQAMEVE

[7] = target: T6, Proteasome subunit beta type-8 (Mus musculus, UniProt P28063); assay: Inhibition of LMP7 in mouse A20 cells by ELISA; type: cell-based; summary of the method: as §1
T6 sequence (P28063 whole entry): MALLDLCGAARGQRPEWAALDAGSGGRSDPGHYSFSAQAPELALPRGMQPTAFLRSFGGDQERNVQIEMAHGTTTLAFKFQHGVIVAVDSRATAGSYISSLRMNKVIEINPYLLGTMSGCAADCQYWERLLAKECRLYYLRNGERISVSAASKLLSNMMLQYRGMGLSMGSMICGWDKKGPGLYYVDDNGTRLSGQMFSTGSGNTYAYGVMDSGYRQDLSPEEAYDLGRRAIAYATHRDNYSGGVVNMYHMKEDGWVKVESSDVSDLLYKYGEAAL

[8] = target: T7, Proteasome subunit beta type-10 (Mus musculus, UniProt O35955); assay: Inhibition of MECL1 in mouse A20 cells by ELISA; type: cell-based; summary of the method: as §1
T7 sequence (O35955 whole entry): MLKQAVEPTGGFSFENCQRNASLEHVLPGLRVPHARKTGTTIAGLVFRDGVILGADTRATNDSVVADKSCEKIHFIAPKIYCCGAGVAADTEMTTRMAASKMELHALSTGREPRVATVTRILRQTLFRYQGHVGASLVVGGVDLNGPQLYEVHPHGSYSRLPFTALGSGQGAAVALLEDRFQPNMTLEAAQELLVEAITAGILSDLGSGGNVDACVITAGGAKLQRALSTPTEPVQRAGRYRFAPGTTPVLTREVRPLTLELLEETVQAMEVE

[9] = tested on: PBMC; assay: Antiinflammatory activity in human PBMC assessed as reduction in LPS-stimulated TNF-alpha expression at 250 nM preincubated for 1 hr followed by LPS stimulation measured after 24 hrs by ELISA; type: functional, cell-based
Summary of the method: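 Cryopreserved healthy-donor PBMC in RPMI 1640 with 5% heat-inactivated FBS, 250 000 cells/well. Compound (0.1% DMSO final) for 1 h at 37 °C, 5% CO2, then 4 washes with medium. Stimulated with 1 μg/mL LPS for 24 h; supernatant TNFα, IL-6 and IL-12/23p40 by electrochemiluminescent immunoassay. Mean level relative to DMSO controls, n = 6.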

Row | Compound | solubility at 24 h [1] | IC50 [2] | IC50 [3] | IC50 [4] | IC50 [5] | IC50 [6] | IC50 [7] | IC50 [8] | Activity [9]
1 | Cc1ccc(CC[C@H](NC(=O)[C@H](Cc2ccccc2)NC(=O)[C@H](CC(C)C)NC(=O)CN2CCCCCC2)C(=O)[C@@]2(C)CO2)cc1 | 7 µg/mL (≈ 11.1 µM) | > 25000 nM | > 25000 nM | 378 nM | 486 nM | 71 nM | 1920 nM | 305 nM | inactive
2 | COc1ccc([C@@H](O)[C@H](NC(=O)[C@H](C)NC(=O)CN2CCOCC2)C(=O)N[C@@H](CC2=CCCC2)C(=O)[C@@]2(C)CO2)cc1 [ZETOMIPZOMIB] | 7070 µg/mL (≈ 12100 µM) | 179 nM | 131 nM | 483 nM | 688 nM | 623 nM | 57 nM | 522 nM | Active
3 | COc1ccc(C[C@H](NC(=O)[C@@H](C)NC(=O)[C@H]2CC[C@H](O)CC2)C(=O)N[C@@H](CC2=CCCC2)C(=O)[C@@]2(C)CO2)cc1 | 491 µg/mL (≈ 862 µM) | 3960 nM | 1850 nM | 2650 nM | 2670 nM | > 25000 nM | 374 nM |  | 
